The test system of one data set is MCF7. Briefly: Antiproliferative activity against human MCF7 cells measured after 72 hrs by MTT assay. The format is functional, cell-based. The settings on record: MCF7, 72 h. The method in brief: (§1)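 Cells (RPMI for DU145, PC3, MDA-MB-231; DMEM for MCF7; 10% FBS, 37 °C, 5% CO₂) plated at 5 x 10³/well. After 24 h, medium replaced with compound at 10-40,000 nM for 72 h. MTT 0.3 mg/mL in PBS for 3 h, formazan dissolved in DMSO, OD at 570 nm with 690 nm reference. IC50 from four-parameter logistic fit; three experiments in triplicate.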

Data set [1] is described as follows: Drug level in C57BL/6N mouse blood at 10 mg/kg, ip measured after 30 mins by LC-MS/MS analysis. The format is ADME, organism-based. The settings on record: whole blood, read-out: Drug uptake. The method in brief:
(§2)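 Male C57BL/6N mice, 8-12 weeks old, fasted overnight (n = 5/group), given conjugate 10 mg/kg (6.3 µmol/kg) IP in saline. Serial tail bleeds of 10 µL at 0.25, 0.5, 1, 2, 4, 6 and 8 h into 0.1 M citric acid, pH 4.5. Stored at -80 °C, processed by protein precipitation and evaporation. Conjugate, gemcitabine and dFdU measured.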

In the next data set the test system is PC-3. Briefly: Antiproliferative activity against human PC3 cells measured after 72 hrs by MTT assay. The format is functional, cell-based. To be noted: PC-3, 72 h. The essentials:
as §1
For orientation: Tetrazolium assays rely on reduction of a dye to a coloured formazan, in cell work by metabolically active cells.

Data set [2] addresses T1, Gonadotropin-releasing hormone receptor (Homo sapiens, UniProt P30968).
T1 sequence (P30968 whole entry): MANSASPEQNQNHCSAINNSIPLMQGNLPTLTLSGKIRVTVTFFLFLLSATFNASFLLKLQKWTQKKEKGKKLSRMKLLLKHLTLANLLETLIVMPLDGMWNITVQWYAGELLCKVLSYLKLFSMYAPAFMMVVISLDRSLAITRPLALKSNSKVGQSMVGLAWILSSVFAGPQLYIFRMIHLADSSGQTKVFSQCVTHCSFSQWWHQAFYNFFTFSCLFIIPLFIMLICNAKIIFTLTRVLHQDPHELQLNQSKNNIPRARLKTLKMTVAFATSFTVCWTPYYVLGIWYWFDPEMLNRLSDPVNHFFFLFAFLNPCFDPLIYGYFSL
As to the kind of experiment: Displacement of [125I]-D-Tyr6-His5-GnRH from recombinant human GnRH receptor expressed in HEK293 cell membrane measured after 16 to 19 hrs by gamma counting method. The format is cell membranes. The essentials: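 Membranes from HEK 293 cells stably expressing human GnRH-R were incubated with 100,000-120,000 cpm [¹²⁵I]-D-Tyr⁶-His⁵-GnRH plus increasing conjugate concentrations. Buffer was 25 mM HEPES, 1 mM CaCl₂, 10 mM MgCl₂, 0.5% BSA, pH 7.4, final volume 0.2 mL, 4 °C for 16-19 h. Samples filtered on PEI-soaked GF/C, washed with ice-cold Tris-HCl and gamma counted. Nonspecific binding defined with 1000 nM triptorelin.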
In general terms: Displacement assays read how much labelled ligand stays bound in the presence of the test substance.

Data set [3] can be described thus: Prodrug activation in human plasma assessed as gemcitabine release at 1 ug/ml measured up to 4 hrs by LC-MS/MS analysis. The format is cell-free. The method in brief:
(§3)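 Human plasma spiked with conjugate at 1 µg/mL. Triplicate 50 µL samples taken at 0, 0.08, 0.5, 1 and 4 h, mixed with 150 µL acetonitrile and stored at -80 °C. Intact conjugate and released gemcitabine followed.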

Data set [4] is described as follows: Prodrug activation in human DU145 cells assessed as dFdU release at 10 uM measured after 8 hrs by LC-MS/MS analysis. The format is cell-based. The settings on record: du-145, 8 h. The essentials:
(§4)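 DU145 cells seeded at 2 x 10⁶ cells/well and exposed to 10 µΜ compound for 1, 4 or 8 h. Medium removed, cells washed twice with ice-cold PBS, lysed in ice-cold MeCN-water (3:2) by scraping, then vortexed, sonicated and spun 3 min at 16,060 g. Conjugate, gemcitabine and dFdU quantified per 10⁶ cells.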

Data set [5] is described as follows: Prodrug activation in human DU145 cells assessed as gemcitabine release at 10 uM measured after 8 hrs by LC-MS/MS analysis. The format is cell-based. To be noted: du-145, 8 h. The essentials:
as §4

The subject of another data set is MDA-MB-231. Briefly: Antiproliferative activity against human MDA-MB-231 cells measured after 72 hrs by MTT assay. To be noted: MDA-MB-231, 72 h. The format is functional, cell-based. The essentials:
as §1

The nature of data set [6]: AUC (1 to 8 hrs) in human DU145 cells assessed per million cells at 10 uM by LC-MS/MS analysis. The format is ADME, cell-based. Also on record: time 1-8 hr, dose 10 uM. To be noted: du-145, 10 µM. The method in brief:
as §4

Another data set has as its system DU-145. Briefly: Antiproliferative activity against human DU145 cells measured after 72 hrs by MTT assay. The format is functional, cell-based. The settings on record: DU-145, 72 h. The essentials:
as §1

Data set [7] is described as follows: Prodrug activation in C57BL/6N mouse blood assessed as dFdU release at 10 mg/kg, ip measured up to 8 hrs by LC-MS/MS analysis. The format is organism-based. To be noted: in vivo. The method in brief:
as §2

A short description of data set [8]: Drug level in C57BL/6N mouse blood at 10 mg/kg, ip measured after 15 mins by LC-MS/MS analysis. The format is ADME, organism-based. To be noted: whole blood, read-out: Drug uptake. The method in brief:
as §2

A short description of data set [9]: Stability of the compound in RPMI medium at 1 uM measured after 72 hrs by LC-MS/MS analysis. The format is physicochemical. The essentials:
(§5)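 Conjugates at 1 µΜ incubated at 37 °C in RPMI with 10% FBS and 1% P/S. Triplicate samples taken at 0, 1, 2, 4, 8, 24, 48 and 72 h, mixed with initial mobile phase, stored at -80 °C. Analysed by LC-MS/MS.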

The nature of data set [10]: Stability of the compound in human plasma at 1 ug/ml measured up to 4 hrs by LC-MS/MS analysis. The format is ADME, cell-free. The method in brief: as §3
A short description of data set [11]: Cmax in human DU145 cells assessed per million cells at 10 uM measured after 4 hrs by LC-MS/MS analysis. The format is ADME, cell-based. Details: dose 10 uM. The settings on record: du-145, 4 h. The method in brief: as §4
A short description of data set [12]: Prodrug activation in C57BL/6N mouse blood assessed as gemcitabine release at 10 mg/kg, ip measured after 30 mins by LC-MS/MS analysis. The format is organism-based. The settings on record: in vivo, 0.5 h. The method in brief:
as §2

A short description of data set [13]: Stability of the compound in RPMI medium assessed as compound degradation at 1 uM measured <24 hrs by LC-MS/MS analysis. The format is physicochemical. To be noted: read-out: Drug degradation. The method in brief:
as §5

A short description of data set [14]: Prodrug activation in C57BL/6N mouse blood assessed as gemcitabine release at 10 mg/kg, ip measured up to 8 hrs by LC-MS/MS analysis. The format is organism-based. The settings on record: in vivo. The essentials:
as §2

Data set [15] in a line: Prodrug activation in C57BL/6N mouse blood assessed as dFdU release at 10 mg/kg, ip measured after 1 hr by LC-MS/MS analysis. The format is organism-based. The settings on record: in vivo. The essentials:
as §2

We go through five compounds from ChEMBL document CHEMBL4400527, “Development of bioactive gemcitabine-D-Lys6-GnRH prodrugs with linker-controllable drug release rate and enhanced biopharmaceutical profile” (Eur J Med Chem, 2019).

What is called pIC50 is the negative decadic logarithm of the IC50, by convention in mol/L.

pIC50: −log10 of the molar value.

As for `CC(C)C[C@H](NC(=O)[C@@H](CCCCNC(=O)OC[C@H]1O[C@@H](n2ccc(N)nc2=O)C(F)(F)[C@@H]1O)NC(=O)[C@H](Cc1ccc(O)cc1)NC(=O)[C@H](CO)NC(=O)[C@H](Cc1c[nH]c2ccccc12)NC(=O)[C@H](Cc1cnc[nH]1)NC(=O)[C@@H]1CCC(=O)N1)C(=O)N[C@@H](CCCNC(=N)N)C(=O)N1CCC[C@H]1C(=O)NCC(N)=O`, the pIC50 in the data set with MCF7 is 6.21; in the data set on PC-3, less than 4.40; in data set [2] it was 9.16; in the data set on MDA-MB-231 it was less than 4.40; with DU-145, less than 4.40. Moreover, in data set [1], the concentration at 0.5 h worked out at 4000 ng/mL. For the same compound, the Drug metabolism entry in data set [3], in data set [4], in [5] and in [7] was “Metabolite_Notdetected” in each case. Moreover, the AUC in data set [6] is 62.8 ng/10^6 cells × hr. Moreover, the concentration at 0.25 h in data set [8] was 4000 ng/mL. Also, the Stability result in data set [9] and in [10] was “Stable” in each case.
Turning to `CC(C)C[C@H](NC(=O)[C@@H](CCCCNC(=O)O[C@@H]1[C@@H](CO)O[C@@H](n2ccc(N)nc2=O)C1(F)F)NC(=O)[C@H](Cc1ccc(O)cc1)NC(=O)[C@H](CO)NC(=O)[C@H](Cc1c[nH]c2ccccc12)NC(=O)[C@H](Cc1cnc[nH]1)NC(=O)[C@@H]1CCC(=O)N1)C(=O)N[C@@H](CCCNC(=N)N)C(=O)N1CCC[C@H]1C(=O)NCC(N)=O`, the pIC50 is 6.35 with MCF7; less than 4.40 with PC-3; 9.96 in data set [2]; less than 4.40 in the data set with MDA-MB-231; 5.01 in the data set on DU-145. The concentration at 0.5 h in data set [1] amounted to 5000 ng/mL. In addition, the Drug metabolism result in [3], in [4], in [5] and in data set [7] was “Metabolite_Notdetected” in each case. The AUC in data set [6] turned out to be 88.7 ng/10^6 cells × hr. Further, the concentration at 0.25 h in data set [8] was determined as 4000 ng/mL. This compound registered a Cmax in data set [11] of 15 ng/10^6 cells in 4 h. Further, the Stability result in [9] and in data set [10] was “Stable” in each case.
Consider `CC(C)C[C@H](NC(=O)[C@@H](CCCCN)NC(=O)[C@H](Cc1ccc(O)cc1)NC(=O)[C@H](CO)NC(=O)[C@H](Cc1c[nH]c2ccccc12)NC(=O)[C@H](Cc1cnc[nH]1)NC(=O)[C@@H]1CCC(=O)N1)C(=O)N[C@@H](CCCNC(=N)N)C(=O)N1CCC[C@H]1C(=O)NCC(N)=O`, for which the pIC50 in the data set with MCF7 was less than 4.40; with PC-3 it was less than 4.40; in data set [2], 7.98; in the data set on MDA-MB-231 it was less than 4.40; in the data set on DU-145, less than 4.40.
As to `CC(C)C[C@H](NC(=O)[C@@H](CCCCNC(=O)CCCCCNC(=O)CCC(=O)OC[C@H]1O[C@@H](n2ccc(N)nc2=O)C(F)(F)[C@@H]1O)NC(=O)[C@H](Cc1ccc(O)cc1)NC(=O)[C@H](CO)NC(=O)[C@H](Cc1c[nH]c2ccccc12)NC(=O)[C@H](Cc1cnc[nH]1)NC(=O)[C@@H]1CCC(=O)N1)C(=O)N[C@@H](CCCNC(=N)N)C(=O)N1CCC[C@H]1C(=O)NCC(N)=O`, the pIC50 is 7.26 with MCF7; 6.03 with PC-3; 8.62 in data set [2]; 5.62 in the data set with MDA-MB-231; 6.16 in the data set on DU-145. Besides, the Drug metabolism was 300 ng/mL in data set [12]; “Metabolite_Detected” in data set [3]; “Metabolite_Notdetected” in [4]; “Metabolite_Detected” in data set [5]; “Metabolite_Detected” in data set [14]; 500 ng/mL in [15]. The degraded at 24 h, 1 µM in data set [13] amounted to 100%. Besides, the AUC in data set [6] is reported as 38.6 ng/10^6 cells × hr. For the same compound, in data set [11], the Cmax is given as 8 ng/10^6 cells. For the same compound, the Stability entry in data set [10] is listed as “Unstable”.
In the case of `Nc1ccn([C@@H]2O[C@H](CO)[C@@H](O)C2(F)F)c(=O)n1` [GEMCITABINE], the pIC50 in the data set on MCF7 is 7.42; with PC-3 it was 6.38; in the data set on MDA-MB-231 it was 5.80; in the data set with DU-145, 6.67. The concentration at 0.5 h in data set [1] came to 3 ng/mL.
